Source: PubChem BioAssay
Active and inactive are the calls of the source.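 How the source made its calls, unless noted: active means inhibition of the reporter signal at or above 50%; inactive means inhibition below 50%.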

Columns and labels:
[1] = inhibitors of TNFa-induced NFkB p65 translocation, primary screen, imaging, HUVEC, MLSMR starter and 10KST1 sets (AID 438;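 active means inhibition above 20% together with a positive visual image hit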;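 further: compound added about 3h40 before a 20 min TNFalpha stimulation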;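 on inhibition: signal is the nuclear over cytoplasmic p65 intensity ratio per well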); conditions: HUVEC TNFa-induced p65 nuclear translocation; cell count: measured here: nuclei count (cytotoxicity indicator), at 2.08 µM; inhibition: at 2 µM, stronger effect = higher value, 0% TNFa-plus-vehicle, 100% no-TNFa wells
[2] = reduction of polyQ htt aggregates in cells – imaging, exon1htt(103Q)mCFP cells, high-content imaging, primary screen (AID 483;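 active means visual image review flags a hit and inhibition of aggregation exceeds 20%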;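 further: compound exposure lasted 3 days before fixation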;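 on nuclei count: percent of the per-plate median nuclei count of sample wells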); conditions: exon1htt(103Q)mCFP cell line, aggregate imaging, at 2 µM; inhibition of aggregation: stronger effect = higher value; nuclei count: measured here: cell count, toxicity
[3] = endothelial E-selectin expression blockers – imaging, HUVEC, immunofluorescence, MLSMR starter and 10KST1 sets, primary screen (AID 487;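 active means visually confirmed hit in the image check and inhibition above 20%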;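 on inhibition: signal is fraction of cell area covered by stained E-selectin grains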;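 on nuclei count: 100% = median nuclei count of all wells on the same plate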); conditions: HUVEC TNFalpha-induced E-selectin immunofluorescence imaging, at 2 µM; inhibition: stronger effect = higher value; nuclei count: measured here: cell number, toxicity
[4] = target: Voltage-gated potassium channel subunit beta-2 (Rattus norvegicus) (UniProt P62483); experiment: inhibitors of rat Kvbeta2 reductase activity – biochemical, NADPH fluorescence, primary screen (AID 622;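 active means fluorescence slope higher than the sample average by over 3 SD, cut at about -0.22 in these data, passing the limit was not always enough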;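 further: slope of raw intensity against log time taken from 70 to 1610 s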); conditions: recombinant KvBeta, 4-cyanobenzaldehyde reduction, at 10 µM, stronger effect = higher value
[5] = target: Voltage-gated potassium channel subunit beta-2 (Rattus norvegicus) (UniProt P62483); experiment: enhancers of rat Kvbeta2 NADPH turnover – biochemical, NADPH fluorescence, primary screen (AID 623;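 active means NADPH fluorescence slope more negative than the mean of all samples by about 3 SD, 99.7% confidence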;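 further: fluorescence intensity change per second fitted from 20 to 320 s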); conditions: Recombinant KvBeta, NADPH fluorescence decrease slope, 10 min; at 10 µM; stronger effect = lower value
[6] = target: Muscarinic acetylcholine receptor M4 (Homo sapiens) (UniProt P08173); experiment: M4-linked GIRK flux change, two-sided – cell-based, HEK293 M4/GIRK, thallium flux, BTC-AM, M4 allosteric agonist project, primary screen (AID 625;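 active means fluorescence slope after compound addition differing from the mean of all tested samples at 99.7% confidence, mostly higher but some lower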;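 further: thallium influx through GIRK channels coupled to M4 in HEK293 cells with BTC-AM dye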); conditions: at 10 µM, actives lie on both sides
In short: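 assay system = HEK293 cells with M4 receptor and GIRK channels | medium = pH 7.3 thallium assay buffer | doses = 10 µM final, single point | timing = cells overnight at 37 °C, BTC-AM loading 1 h, reads 2 min total | signal = BTC-AM fluorescence, 1 Hz kinetic reads | read-out = post-addition slope, 15–24 s, of baseline-normalized fluorescence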

[7] = blockers of RIG-like receptor reporter activation – cell-based, Sendai virus stimulus, luciferase, 10K MLSCN set, TLR/RLR signaling modifier project, primary screen (AID 602276;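 active means inhibition at or above 50% at 10 µM; inactive means inhibition below 50%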;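 further: firefly luciferase from ISG56 promoter only with Renilla not read in this screen; 0% = Sendai virus plus DMSO and 100% = medium plus DMSO without virus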); conditions: HEK293 RL24 IRF3 luciferase reporter, at 10 µM, stronger effect = higher value
[8] = TLR3 IRF3 reporter activation blockers – cell-based, poly I:C stimulus, luciferase, 10K MLSCN set, primary screen (AID 602277); conditions: HEK293-TLR3 RL24 IRF3 luciferase reporter, at 10 µM, stronger effect = higher value

Muscarinic acetylcholine receptor M4 (Homo sapiens), sequence (P08173 whole entry, looked up): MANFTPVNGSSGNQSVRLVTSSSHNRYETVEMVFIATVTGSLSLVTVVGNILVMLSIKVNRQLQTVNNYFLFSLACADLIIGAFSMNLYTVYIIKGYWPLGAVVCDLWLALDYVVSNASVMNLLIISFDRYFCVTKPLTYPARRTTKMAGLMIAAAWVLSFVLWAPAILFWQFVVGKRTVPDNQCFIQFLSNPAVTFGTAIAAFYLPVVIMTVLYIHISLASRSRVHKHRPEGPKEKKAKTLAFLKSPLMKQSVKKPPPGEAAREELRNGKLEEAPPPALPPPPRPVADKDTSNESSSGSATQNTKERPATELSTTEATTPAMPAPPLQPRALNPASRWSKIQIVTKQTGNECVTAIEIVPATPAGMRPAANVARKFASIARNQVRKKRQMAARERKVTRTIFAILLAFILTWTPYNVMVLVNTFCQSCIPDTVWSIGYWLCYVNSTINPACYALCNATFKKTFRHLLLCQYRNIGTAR
Voltage-gated potassium channel subunit beta-2 (Rattus norvegicus), sequence (P62483 whole entry, looked up): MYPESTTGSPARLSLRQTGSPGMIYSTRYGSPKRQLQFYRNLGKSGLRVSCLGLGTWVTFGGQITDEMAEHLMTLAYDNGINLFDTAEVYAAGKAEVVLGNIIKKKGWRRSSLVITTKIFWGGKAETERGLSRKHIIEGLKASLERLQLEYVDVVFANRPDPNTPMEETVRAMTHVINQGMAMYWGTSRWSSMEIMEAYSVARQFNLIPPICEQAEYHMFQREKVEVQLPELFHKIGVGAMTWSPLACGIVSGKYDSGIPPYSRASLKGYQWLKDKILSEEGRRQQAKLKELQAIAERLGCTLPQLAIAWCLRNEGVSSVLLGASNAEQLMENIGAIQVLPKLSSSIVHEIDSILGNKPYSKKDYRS

Row | SMILES | cell count [1] | inhibition [1] | inhibition of aggregation [2] | nuclei count [2] [%] | inhibition [3] | nuclei count [3] [%] | fluorescence slope [4] | NADPH fluorescence slope [5] | fluorescence slope [6] | inhibition [7] | inhibition [8]
1 | O=C(Nc1nncs1)c1ccccc1NS(=O)(=O)c1cccs1 | 326 | 21.9% (inactive) | 5.1% (inactive) | 111 | -44.6% (inactive) | 108 | -0.0751 (inactive) | -1.1e-05 (inactive) | 0.00575 (inactive) | -6.81% (inactive) | -4.84% (inactive)
2 | O=C(NCc1ccc(F)cc1)c1cc(-c2ccco2)on1 | 330 | -17.6% (inactive) | 18.1% (inactive) | 92 | 29.3% (inactive) | 102 | -0.46 (inactive) | -5.1e-05 (inactive) | 0.00521 (inactive) | -17.1% (inactive) | -42.6% (inactive)
3 | CCN1C(=O)OC2(CCCCC2)C1(C)O (stereo not drawn) | 429 | 0% (inactive) | -3.6% (inactive) | 114 | 9.3% (inactive) | 106 | -0.566 (inactive) | 2.7e-05 (inactive) | 0.00575 (inactive) | 4.15% (inactive) | 8.64% (inactive)
4 | O=C(CSc1nnc(Cn2nnc(-c3ccccc3)n2)n1-c1ccccc1)Nc1ccc(F)cc1 | 626 | -9.3% (inactive) | -10.3% (inactive) | 101 | -114% (inactive) | 111 | -0.573 (inactive) | -6e-05 (inactive) | 0.00351 (inactive) | 10.9% (inactive) | 14.9% (inactive)
5 | O=c1[nH]c2c(s1)C(c1ccco1)C1C3CCC(C3)C1S2 (stereo not drawn) | 220 | 9.2% (inactive) | 12.3% (inactive) | 89.5 | -32.2% (inactive) | 108 | -0.574 (inactive) | -4.2e-05 (inactive) | 0.00506 (inactive) | 12.1% (inactive) | 26.3% (inactive)
6 | O=C(CCn1c(=O)oc2ccccc21)NCCN1CCc2ccccc2C1 | 375 | 7.2% (inactive) | 5.1% (inactive) | 93.1 | -315% (inactive) | 108 | -0.451 (inactive) | -2.5e-05 (inactive) | 0.00577 (inactive) | 15.7% (inactive) | 29.6% (inactive)
7 | CCOC(=O)c1cccc(NC(=O)Cn2cnc3c2c(=O)n(C)c(=O)n3C)c1 | 467 | 10.1% (inactive) | 2.8% (inactive) | 123 | 2.2% (inactive) | 114 | -0.261 (inactive) | -7e-06 (inactive) | 0.00582 (inactive) | -6.03% (inactive) | -6.74% (inactive)
8 | CN(CC(=O)N1CCN(c2ccc(F)cc2)CC1)S(=O)(=O)c1ccc(F)cc1 | 389 | -5.2% (inactive) | -9.8% (inactive) | 103 | -100% (inactive) | 121 | -0.595 (inactive) | -6.1e-05 (inactive) | 0.00279 (inactive) | 11.3% (inactive) | -4.19% (inactive)
9 | CCn1cc(C2=NOC(C(=O)Nc3cc(C)nn3-c3ccccc3)C2)c(C)n1 (stereo not drawn) | 542 | -3.4% (inactive) | 11.1% (inactive) | 93.2 | -52.6% (inactive) | 84.5 | -0.448 (inactive) | 9.7e-06 (inactive) | 0.00533 (inactive) | -1.87% (inactive) | 98.7% (active)
10 | CCc1nc(SCC(=O)Nc2nccs2)c2oc3ccccc3c2n1 | 347 | 4% (inactive) | 12.5% (inactive) | 104 | -14.6% (inactive) | 116 | -0.283 (inactive) | -2.5e-06 (inactive) | 0.00667 (inactive) | 1.9% (inactive) | -8.08% (inactive)
11 | Nc1ncnc2nc(SCCN3CCCCC3)[nH]c12 | 189 | -0.7% (inactive) | 5% (inactive) | 90.8 | -0.1% (inactive) | 92.4 | -0.545 (inactive) | -3.4e-05 (inactive) | 0.00574 (inactive) | 17.8% (inactive) | 10.9% (inactive)
12 | CC(=O)Nc1ccc(NC(=O)c2ccccc2F)cc1 | 345 | -4.6% (inactive) | 1.3% (inactive) | 102 | -14.4% (inactive) | 116 | -0.556 (inactive) | -1.7e-05 (inactive) | 0.00528 (inactive) | -10.5% (inactive) | -55% (inactive)
13 | CCC(C)(C)n1nnnc1C(c1ccccc1OC)N1CCSCC1 (stereo not drawn) | 252 | -16.3% (inactive) | 6.6% (inactive) | 106 | 32.4% (inactive) | 53.7 | -0.555 (inactive) | -4.3e-05 (inactive) | 0.00476 (inactive) | 6.1% (inactive) | 23.7% (inactive)
14 | O=C(O)c1[nH]nc2c1COc1ccccc1-2 | 308 | 13.1% (inactive) | -9.9% (inactive) | 97 | 14.8% (inactive) | 102 | -0.551 (inactive) | -0.000118 (inactive) | 0.00437 (inactive) | 14.5% (inactive) | 22.3% (inactive)
15 | O=C(CSc1nnnn1-c1ccccc1)Nc1nsc(-c2ccc(Cl)cc2)n1 | 449 | -4.1% (inactive) | 17.3% (inactive) | 95.1 | 59.2% (inactive) | 130 | -0.561 (inactive) | -3.3e-05 (inactive) | 0.00729 (inactive) | 15.4% (inactive) | 15.1% (inactive)
16 | CCn1c(CC(=O)Nc2cccc(OC)c2)nnc1SCC(=O)Nc1nccs1 | 835 | 4.3% (inactive) | 8.8% (inactive) | 103 | -129% (inactive) | 112 | -0.545 (inactive) | -3.8e-05 (inactive) | 0.00415 (inactive) | 4.04% (inactive) | 21.5% (inactive)
17 | COCCn1nnnc1C(c1cc2cc(C)cc(C)c2[nH]c1=O)N1CCN(c2ccccc2F)CC1 (stereo not drawn) | 660 | 10.1% (inactive) | -11% (inactive) | 80.7 | 13.5% (inactive) | 130 | -0.413 (inactive) | 0.000111 (inactive) | 0.00818 (inactive) | 16.8% (inactive) | 29.8% (inactive)
18 | CCN(CC)c1ccc2c(c1)CCCN2 | 669 | 6.8% (inactive) | 2.8% (inactive) | 91 | -36.1% (inactive) | 126 | -0.559 (inactive) | 3.7e-05 (inactive) | 0.00991 (inactive) | 8.33% (inactive) | 1.7% (inactive)
19 | CN(C)c1ccc(NC(=O)CSCc2nc3c(nnn3Cc3ccc(F)cc3)c(=O)[nH]2)cc1 | 579 | 7.1% (inactive) | -8.4% (inactive) | 105 | -72.4% (inactive) | 114 | -0.204 (inactive) | -6.4e-06 (inactive) | 0.00529 (inactive) | 10.7% (inactive) | 15.6% (inactive)
20 | COc1ccccc1C(=O)NCCc1nc2ccccc2n1C | 564 | -11.3% (inactive) | -5.2% (inactive) | 113 | 15.5% (inactive) | 101 | -0.294 (inactive) | -2.3e-05 (inactive) | 0.00691 (inactive) | -9.79% (inactive) | -4.78% (inactive)
21 | COc1ccc(C)cc1-n1nnnc1SCC(=O)NC(=O)NCc1ccco1 | 180 | -9.6% (inactive) | 25% (inactive) | 65.2 | 8.9% (inactive) | 90.6 | -0.57 (inactive) | -1.3e-05 (inactive) | 0.00596 (inactive) | 16.7% (inactive) | 16% (inactive)
22 | O=C(CSc1nc2ccccc2o1)N1CCN(c2ccc(Cl)cc2)CC1 | 301 | -0.5% (inactive) | -13.9% (inactive) | 117 | -47% (inactive) | 124 | -0.576 (inactive) | -3.9e-05 (inactive) | 0.00749 (inactive) | 16.8% (inactive) | 7.29% (inactive)
23 | CCCC(C)C(=O)Nc1ccc(C(N)=O)cc1 (stereo not drawn) | 668 | 0.5% (inactive) | 1% (inactive) | 110 | 22.4% (inactive) | 87 | -0.272 (inactive) | -3.2e-05 (inactive) | 0.00544 (inactive) | 11.2% (inactive) | 13.5% (inactive)
24 | Cn1cccc1C1NC(=O)c2c(sc3c2CCC(C(C)(C)C)C3)N1 (stereo not drawn) | 495 | 1.7% (inactive) | -10.6% (inactive) | 93 | -107% (inactive) | 127 | -0.19 (inactive) | -1.5e-05 (inactive) | 0.00584 (inactive) | -3.95% (inactive) | -48.7% (inactive)
25 | COc1ccc(CCNC(=O)C2CCN(Cc3nc(-c4cccc(Cl)c4)oc3C)CC2)cc1OC | 400 | 6% (inactive) | 17.8% (inactive) | 94.3 | -12.2% (inactive) | 86.6 | -0.584 (inactive) | -1.7e-05 (inactive) | 0.00471 (inactive) | 6.77% (inactive) | -17.9% (inactive)
26 | COc1ccc2c(=O)c3c(=O)n(Cc4ccco4)c(C(C)C)nc3oc2c1 | 436 | -3.9% (inactive) | -10.1% (inactive) | 91.7 | -15.2% (inactive) | 107 | -0.564 (inactive) | -2.1e-05 (inactive) | 0.00474 (inactive) | 4.04% (inactive) | 9.95% (inactive)
27 | O=C(Cc1c(O)c2ccccc2[nH]c1=O)NCc1ccc(F)cc1 | 251 | 4.3% (inactive) | 18.1% (inactive) | 61.3 | -25.6% (inactive) | 115 | -0.544 (inactive) | -2e-05 (inactive) | 0.00681 (inactive) | 20.7% (inactive) | 24.8% (inactive)
28 | CCc1nccn1S(=O)(=O)c1ccc2ccc(C)cc2c1 | 319 | -8.5% (inactive) | -4.1% (inactive) | 104 | -60.6% (inactive) | 112 | -0.512 (inactive) | 1.6e-05 (inactive) | 0.00461 (inactive) | -9.41% (inactive) | -15.4% (inactive)
